# The source made the active and inactive calls. No cut-off for these calls is given here.
# Experiments:
# HCT-116 [1] = assay: Induction of apoptosis in human HCT116 cells assessed as PARP cleavage at 30 uM upto 48 hrs by Western blot analysis; type: functional, cell-based
# How it was run: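 Time course: HCT116 cells were exposed to 30 μM compound for 6, 12, 24, 36 and 48 h. LC3-II, beclin 1, cleaved caspase-8 and cleaved PARP were measured by Western blot (SDS-PAGE, PVDF, ECL) with β-actin as internal standard.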
# HCT-116 [2] = assay: Induction of autophagy in human HCT116 cells assessed as increase in LC3-2 expression at 30 uM at 24 hrs by Western blot analysis; type: functional, cell-based
# HCT-116 [3] = assay: Induction of apoptosis in human HCT116 cells assessed as activation of caspase 9 at 10 to 30 uM after 48 hrs by Western blot analysis; type: functional, cell-based
# How it was run: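 HCT116 cells were treated with the indicated concentrations for 48 h. Lysates were prepared in SDS sample buffer and 10–30 μg protein was separated by SDS-PAGE, blotted to PVDF and blocked in 5% BSA. Cleaved caspase-8, -9, -3 and PARP were detected by ECL.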
# HCT-116 [4] = assay: Induction of autophagy in human HCT116 cells assessed as accumulation of beclin 1 after 24 hrs by Western blot analysis; type: functional, cell-based
# How it was run: (§1)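 HCT116 cells were cultured 24 h with the indicated concentrations. Lysates were made in SDS buffer with NaF and orthovanadate and quantified by BCA; 10–30 μg protein was separated by 6–15% SDS-PAGE and transferred to PVDF. After 5% BSA blocking, blots were probed for LC3-II, beclin 1, p62, LAMP1 and cathepsin D, with ECL detection.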
# [5] = Inhibition of PI3K/Akt/mTOR in human HCT116 cells assessed as downregulation of PI3K p101 at 10 to 30 uM after 24 hrs by Western blot analysis; type: cell-based
# How it was run: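 HCT116 cells were lysed after 24 h with the indicated concentrations. PI3K, PTEN, Akt and mTOR were immunoblotted (SDS-PAGE, PVDF, 5% BSA block, ECL).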
# [6] = Toxicity in BALB/c-nu mouse xenografted with human HCT116 cells assessed as change in body weight at 2.5 to 5 mg/kg, ip administered three times per week for 28 days measured during compound dosing relative to control; type: organism-based; details: in vivo, 672 h
# How it was run: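 Nude mice carried subcutaneous flank HCT116 implants (2 × 10^6 cells in 200 μL medium). At about 200 mm3 they were randomised into groups of five. Compound at 2.5 or 5 mg/kg in saline with 0.5% Tween 80 was given ip three times weekly for 4 weeks; controls received vehicle. Body weight was monitored throughout for toxicity.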
# HCT-116 [7] = assay: Induction of autophagy in human HCT116 cells assessed as upregulation of cathepsin D expression at 10 to 30 uM after 24 hrs by Western blot analysis; type: functional, cell-based; how it was run: as §1
# HCT-116 [8] = assay: Induction of apoptosis in human HCT116 cells assessed as upregulation of Bax levels at 10 to 30 uM after 48 hrs by Western blot analysis; type: functional, cell-based
# HCT-116 [9] = assay: Induction of autophagy in human HCT116 cells assessed as accumulation of LC3-2 at 20 uM after 24 hrs in presence of bafilomycin A1 by Western blot analysis; type: functional, cell-based
# How it was run: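 HCT116 cells were exposed 24 h to 20 μM compound, 2.5 nM bafilomycin A1, or both together. LC3-II was measured by Western blot with β-actin as internal standard. Blots are representative of three separate determinations.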
# HCT-116 [10] = assay: Antitumor activity against human HCT116 cells xenografted in BALB/c-nu mouse assessed as inhibition of tumor weight at 2.5 mg/kg, ip administered three times per week for 28 days measured post dosing relative to control; type: functional; details: HCT-116, ip, 672 h
# How it was run: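 Nude mice bearing subcutaneous HCT116 flank tumors (2 × 10^6 cells) were randomized at ~200 mm3, five per group. Dosing was 2.5 or 5 mg/kg ip in saline/0.5% Tween 80, three times weekly for 28 days, with vehicle controls. Tumors were excised on day 28 and weighed; inhibition was expressed against the vehicle group.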
# HCT-116 [11] = assay: Induction of autophagy in human HCT116 cells assessed as increase in beclin 1 expression at 30 uM at 24 hrs by Western blot analysis; type: functional, cell-based
# HCT-116 [12] = assay: Induction of apoptosis in human HCT116 cells assessed as increase in t-BID levels after 48 hrs by Western blot analysis; type: functional, cell-based
# HCT-116 [13] = assay: Induction of autophagy in human HCT116 cells assessed as accumulation of LC3-2 after 24 hrs by Western blot analysis; type: functional, cell-based; how it was run: as §1
# HCT-116 [14] = assay: Induction of beclin 1 cleavage in human HCT116 cells at 30 uM after 48 hrs in presence of caspase-8 inhibitor z-IETD-FMK by Western blot analysis; type: functional, cell-based
# How it was run: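 HCT116 cells were cultured 48 h with 30 μM compound, with or without 20 μM z-IETD-FMK. Lysates were made in SDS loading buffer and 10–30 μg protein was resolved by 6–15% SDS-PAGE and transferred to PVDF. Blots were probed for cleaved caspase-8, beclin 1, cleaved beclin 1 and LC3-II, and detected by ECL.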
# HCT-116 [15] = assay: Cell cycle arrest in human HCT116 cells assessed as accumulation at subG1 phase at 10 uM after 48 hrs by propidium iodide staining based flow cytometry; type: functional
# [16] = target: Cellular tumor antigen p53 (Homo sapiens) (UniProt P04637); assay: Induction of p53 expression in human HCT116 cells assessed as increase in p21 levels after 24 hrs by Western blot analysis; type: cell-based
# Sequence of Cellular tumor antigen p53 (Homo sapiens) (P04637 whole entry, looked up): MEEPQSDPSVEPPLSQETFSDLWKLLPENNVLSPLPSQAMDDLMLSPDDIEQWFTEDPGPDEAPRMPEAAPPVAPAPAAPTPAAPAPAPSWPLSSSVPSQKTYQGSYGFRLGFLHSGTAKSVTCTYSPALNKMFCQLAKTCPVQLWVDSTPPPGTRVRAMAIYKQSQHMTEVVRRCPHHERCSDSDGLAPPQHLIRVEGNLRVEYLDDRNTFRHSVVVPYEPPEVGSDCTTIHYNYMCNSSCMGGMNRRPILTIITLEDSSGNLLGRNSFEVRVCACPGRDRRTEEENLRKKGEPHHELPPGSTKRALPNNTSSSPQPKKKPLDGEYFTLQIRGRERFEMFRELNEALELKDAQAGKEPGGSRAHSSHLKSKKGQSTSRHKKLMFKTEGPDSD
# Mus musculus = assay: Induction of PARP cleavage in human HCT116 cells xenografted in BALB/c-nu mouse at 2.5 to 5 mg/kg, ip administered three times per week for 28 days measured post dosing by Western blot analysis; type: functional, organism-based
# How it was run: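 Excised xenograft tumors (2.5 or 5 mg/kg ip, three times weekly for 28 days) were frozen. Portions were thawed on ice and homogenized in Complete Lysis Buffer, then protein was quantified. Cleaved PARP was detected by Western blot with β-actin as internal standard; blots shown are representative of three determinations.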
# HCT-116 [17] = assay: Induction of autophagy in human HCT116 cells assessed as formation of acidic vesicular organelles at 20 uM after 24 hrs by acridine orange staining based assay relative to control; type: functional, cell-based
# How it was run: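 Cells were seeded at 1 × 10^5/well, grown 24 h, then treated 24 h with 20 μM compound, 2.5 nM bafilomycin A1, or both. They were stained with acridine orange (2 μg/mL) for 15 min and washed in DPBS. AO-positive cells were quantified by high-content imaging and expressed as an index versus vehicle. Triplicates.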
# HCT-116 [18] = assay: Induction of apoptosis in human HCT116 cells at 10 uM after 48 hrs by Annexin V-FITC/propidium iodide staining based flow cytometry; type: functional
# How it was run: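 HCT116 cells were treated 48 h, then resuspended in binding buffer at 1 × 10^6 cells/mL. They were stained with annexin V-FITC and PI for 20 min at room temperature in the dark, diluted and analyzed immediately by flow cytometry for annexin V-positive cells. n = 3.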
# HCT-116 [19] = assay: Induction of autophagy in human HCT116 cells assessed as accumulation of LC3-2 at 30 uM after 24 hrs in presence of autophagy inhibitor 3-MA by Western blot analysis; type: functional, cell-based
# How it was run: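 HCT116 cells were pretreated 1 h with 2 mM 3-MA, then given 30 μM compound for a further 24 h. Whole-cell lysates were immunoblotted for LC3-II and cleaved PARP, with β-actin as loading standard and ECL detection. Blots are representative of three separate determinations.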
smiles,measurement,setting,value
C[C@H]1CC[C@@]2(OC1)O[C@H]1C[C@H]3[C@@H]4CC=C5C[C@@H](O)C[C@@H](O[C@@H]6O[C@H](C)[C@H](O)[C@H](O[C@@H]7OC[C@@H](O)[C@H](O)[C@H]7O)[C@H]6O[C@@H]6O[C@H](CO)[C@@H](O)[C@H](O)[C@H]6O)[C@]5(C)[C@H]4CC[C@]3(C)[C@H]1[C@@H]2C,Activity,HCT-116 [1],Active
same,Activity,HCT-116 [2],Active
same,Activity,HCT-116 [3],Active
same,Activity,HCT-116 [4],Dose-dependent effect
same,inhibition,[5],Active
same,Activity,[6],Non-Toxic
same,Activity,HCT-116 [7],Active
same,Activity,HCT-116 [8],Active
same,Activity,HCT-116 [9],Active
same,inhibition in vivo at 2.5 mg/kg,HCT-116 [10],43%
same,Activity,HCT-116 [11],Active
same,Activity,HCT-116 [12],Dose-dependent effect
same,Activity,HCT-116 [13],Dose-dependent effect
same,Activity,HCT-116 [14],inactive
same,Activity,HCT-116 [15],5.52%
same,Activity,[16],Dose-dependent effect
same,Activity,Mus musculus,Active
same,Activity,HCT-116 [17],Active
same,Activity,HCT-116 [18],13.42%
same,Activity,HCT-116 [19],inactive
